Assay results from ChEMBL document CHEMBL1146725, “Discovery and SAR of potent, orally available and brain-penetrable 5,6-dihydro-4H-3-thia-1-aza-benzo[e]azulen- and 4,5-dihydro-6-oxa-3-thia-1-aza-benzo[e]azulen derivatives as neuropeptide Y Y5 receptor antagonists” (Bioorg Med Chem Lett, 2004).
pIC50: −log10 of the molar value. Values joined by “and” are separate entries in the source; they are usually repeats but may differ in a detail not shown here. Equal values may be shown once.

How the values were obtained:
[1] = molecular target: T1, Neuropeptide Y receptor type 5 (Homo sapiens, UniProt Q15761); experiment: (§1) In vitro binding affinity against human neuropeptide Y5 receptor
T1 sequence (Q15761 whole entry): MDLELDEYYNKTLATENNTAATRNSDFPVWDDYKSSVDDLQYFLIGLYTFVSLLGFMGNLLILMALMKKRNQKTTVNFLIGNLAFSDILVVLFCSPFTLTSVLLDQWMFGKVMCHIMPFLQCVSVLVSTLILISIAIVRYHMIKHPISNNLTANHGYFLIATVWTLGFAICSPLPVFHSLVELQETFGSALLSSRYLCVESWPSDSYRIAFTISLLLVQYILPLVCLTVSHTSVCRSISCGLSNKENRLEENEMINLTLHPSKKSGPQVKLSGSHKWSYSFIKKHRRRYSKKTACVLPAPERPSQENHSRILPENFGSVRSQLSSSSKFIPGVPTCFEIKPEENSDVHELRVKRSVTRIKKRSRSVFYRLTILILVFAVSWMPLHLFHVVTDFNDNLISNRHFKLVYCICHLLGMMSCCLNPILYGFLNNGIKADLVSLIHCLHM

[2] = molecular target: T1, Neuropeptide Y receptor type 5; experiment: as §1; remark: listed apart in the source
In short: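 Reported as IC50 (nM), each value the mean of three separate experiments.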

[3] = (§2) Concentration (30 mg/kg, p.o.) in rat hypothalamus after 2 hours; format: ADME, organism-based; conditions: hypothalamus, po
In short: (§3)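 Male rats (RA238), fasted overnight, given 30 mg/kg by oral gavage (5 mL/kg) in 20% Cremophore EL/water (w/w). Plasma and hypothalamus were sampled at 2 and 6 h post-dose and levels measured by LC-MS. Values are the mean of 3-6 animals per time point, as µg/mL plasma and µg/g hypothalamus.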

[4] = (§4) Concentration (30 mg/kg, p.o.) in rat hypothalamus after 6 hours; format: ADME, organism-based; conditions: hypothalamus, po; in short: as §3
[5] = (§5) Concentration (30 mg/kg, p.o.) in rat plasma after 6 hours; format: ADME, organism-based; conditions: plasma, po; in short: as §3
[6] = Concentration (30 mg/kg, p.o.) in rat plasma after 2 hours; format: ADME, organism-based; conditions: plasma, po; in short: as §3
Rattus norvegicus [7] = experiment: as §2; format: ADME, organism-based; conditions: in vivo, po, 2 h; in short: as §3
Rattus norvegicus [8] = experiment: as §4; format: ADME, organism-based; conditions: in vivo, po, 6 h; in short: as §3
Rattus norvegicus [9] = experiment: as §5; format: ADME, organism-based; conditions: in vivo, po, 6 h; in short: as §3

SMILES | pIC50 [1] | further results
CC(C)N1CCN(CC(=O)N[C@H]2CC[C@H](CNc3nc4c(s3)CCCc3ccc(F)cc3-4)CC2)CC1 | 6.68 | –
CCCCC(=O)N1CCC(CNc2nc3c(s2)CCOc2ccc(C)cc2-3)CC1 | 8.15 | –
Cc1ccc2c(c1)-c1nc(NCC3CCN(C(=O)[C@@H]4CCCO4)CC3)sc1CCO2 | 7.77 | –
CCOCC(=O)N1CCC(CNc2nc3c(s2)CCOc2ccc(C)cc2-3)CC1 | 7.74 | –
O=C(CN1CCCCC1)N1CCC(CNc2nc3c(s2)CCOc2ccc(F)cc2-3)CC1 | – | pIC50 [2]: 7.15
COCC(=O)N1CCC(CNc2nc3c(s2)CCOc2ccc(F)cc2-3)CC1 | – | pIC50 [2]: 7.43
CCOC(=O)N1CCC(CNc2nc3c(s2)CCCc2ccc(F)cc2-3)CC1 | 8.40 | –
CN(CC(=O)N1CCC(CNc2nc3c(s2)CCCc2ccc(F)cc2-3)CC1)CC1CC1 | 8.52 | –
O=C(CN1CCCCC1)N[C@H]1CC[C@H](CNc2nc3c(s2)CCCc2ccc(F)cc2-3)CC1 | 7.54 | –
O=C(CN1CCCCC1)N1CCC(CNc2nc3c(s2)CCCc2ccccc2-3)CC1 | 8.22 | –
Nc1nc2c(s1)-c1ccccc1Sc1ccccc1-2 | 5.74 | –
O=C(CCN1CCCCC1)N[C@H]1CC[C@H](CNc2nc3c(s2)CCCc2ccc(F)cc2-3)CC1 | 6.82 | –
O=C(CN1CCOCC1)N1CCC(CNc2nc3c(s2)CCOc2ccc(F)cc2-3)CC1 | – | pIC50 [2]: 7.39
COCCNCC(=O)N1CCC(CNc2nc3c(s2)CCCc2ccc(F)cc2-3)CC1 | 8.70 | –
O=C1CC[C@H](C(=O)N2CCC(CNc3nc4c(s3)CCCc3ccc(F)cc3-4)CC2)O1 | 8.40 | –
O=C([C@H]1CCCO1)N1CCC(CNc2nc3c(s2)CCOc2ccc(F)cc2-3)CC1 | – | concentration at 2 h [3]: 2440 ng/g; concentration at 6 h [4]: 1080 ng/g; concentration at 6 h [5]: 390 ng/mL; concentration at 2 h [6]: 970 ng/mL; pIC50 [2]: 8.30
O=C(CN1CCCCC1)N1CCC(CNc2nc3c(s2)CCCc2ccc(Cl)cc2-3)CC1 | 8.15 | –
O=C(CN1CCCCC1)N1CCC(CNc2nc3c(s2)CCCc2ccc(F)cc2-3)CC1 | 8.40 | concentration at 2 h [3]: 1170 ng/g; concentration at 6 h [4]: 620 ng/g; concentration at 6 h [5]: 130 ng/mL; concentration at 2 h [6]: 240 ng/mL
CCCN(C)CC(=O)N[C@H]1CC[C@H](CNc2nc3c(s2)CCCc2ccc(F)cc2-3)CC1 | 8.22 | –
CC(=O)N1CCC(CNc2nc3c(s2)CCOc2ccc(F)cc2-3)CC1 | – | pIC50 [2]: 7.16

Continued, in another order:

pIC50 [1] | SMILES | further results
8.52 | COC[C@@H]1CCCN1CC(=O)N1CCC(CNc2nc3c(s2)CCCc2ccc(F)cc2-3)CC1 | –
7.89 | CC(C)C(=O)N1CCC(CNc2nc3c(s2)CCOc2cc(F)c(Cl)cc2-3)CC1 | –
7.68 | Cc1ccc2c(c1)-c1nc(NCC3CCN(C(=O)COC(C)C)CC3)sc1CCO2 | –
8.22 | O=C(CC1CC1)N[C@H]1CC[C@H](CNc2nc3c(s2)CCCc2ccc(F)cc2-3)CC1 | –
8.22 | O=C(N[C@H]1CC[C@H](CNc2nc3c(s2)CCCc2ccc(F)cc2-3)CC1)C1CC1 | –
8.22 | O=C(CNCC1CCCO1)N1CCC(CNc2nc3c(s2)CCCc2ccc(F)cc2-3)CC1 (stereo not given) | –
7.64 | CS(=O)(=O)NC[C@H]1CC[C@H](Nc2nc(-c3ccc(F)cc3)cs2)CC1 | –
5.61 | COc1ccc2c(c1)-c1nc(NCC3CCN(C(=O)CCN4CCCCC4)CC3)sc1CCO2 | –
7.82 | CN(C)S(=O)(=O)NC[C@H]1CC[C@H](Nc2nc3c(s2)-c2ccccc2Sc2ccccc2-3)CC1 | –
8.70 | COCCC(=O)N1CCC(CNc2nc3c(s2)CCCc2ccc(F)cc2-3)CC1 | –
9.00 | O=C(C1CCOC1)N1CCC(CNc2nc3c(s2)CCCc2ccc(F)cc2-3)CC1 (stereo not given) | concentration at 2 h [3]: 1220 ng/g; concentration at 6 h [4]: 440 ng/g; concentration at 6 h [5]: 140 ng/mL; concentration at 2 h [6]: 540 ng/mL
8.70 | O=C([C@H]1CCCO1)N1CCC(CNc2nc3c(s2)CCCc2ccc(F)cc2-3)CC1 | Concentration (Rattus norvegicus [7]): 0.86 µg/g and 2.44 µg/g; concentration at 6 h [4]: 670 ng/g; Concentration (Rattus norvegicus [8]): 0.67 µg/g; concentration at 6 h [5]: 220 ng/mL; Concentration (Rattus norvegicus [9]): 220 ng/mL
7.09 | CN(C)CC(=O)N[C@H]1CC[C@H](CNc2nc3c(s2)CCCc2ccc(F)cc2-3)CC1 | –
